# D1 mod – allosterically modulates the human D1 dopamine receptor. P21728. HEK293 D1, CRE-luciferase, dopamine EC30 potentiation; actives deviate in either direction. B-score at 10 µM. 58,000 compounds, 5.9% hits. AID 641;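 active = luminescence count or its row- and column-corrected plate score outside the 99.7% band of the plate's sample wells, on either side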
# Target sequence (P21728 whole entry, looked up): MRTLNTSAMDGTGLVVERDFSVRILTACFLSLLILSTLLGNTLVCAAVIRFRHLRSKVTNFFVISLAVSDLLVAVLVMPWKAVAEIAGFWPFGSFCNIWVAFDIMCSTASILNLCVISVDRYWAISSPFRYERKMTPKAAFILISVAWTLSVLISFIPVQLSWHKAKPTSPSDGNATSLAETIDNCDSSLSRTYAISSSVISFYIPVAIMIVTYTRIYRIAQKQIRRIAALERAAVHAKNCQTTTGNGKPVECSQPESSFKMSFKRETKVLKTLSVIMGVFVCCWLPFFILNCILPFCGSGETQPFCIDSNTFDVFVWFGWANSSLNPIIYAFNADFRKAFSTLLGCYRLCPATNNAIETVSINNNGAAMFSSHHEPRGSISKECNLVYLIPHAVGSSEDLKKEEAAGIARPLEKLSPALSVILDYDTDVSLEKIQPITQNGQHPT
# AP ELISA ortho – orthogonal test for alternative complement pathway inhibitors; AID 1235; 62,000 compounds, 0.08% hits; inhibition, % at 5 µM; Human serum alternative complement pathway, LPS-coated ELISA, C3 deposition; tested in compound mixtures;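 active = inhibition above 30% in each of the two pooled mixtures holding the compound, so the lower value exceeds 30%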;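 also: 0% = serum in Mg-EGTA without compound and 100% = EDTA serum blank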
#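 Test system: human serum complement alternative pathway, C3 deposition onto LPS / Medium: Mg2+-EGTA GVB++ buffer containing human serum at 1:15 dilution / Probe or stimulus: Plate-bound LPS / Times: 1 h at 37 °C / Signal: ELISA with HRP anti-human C3 antibody, TMB substrate, absorbance 450 nm / Measure: percent inhibition / Repeats: two pool placements per compound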
# M1 agonist – M1 muscarinic receptor agonism | CHO-M1 cells, Fluo-4 calcium fluorescence, agonist mode; stronger effect = higher value | B-score at 10 µM | 64,000 compounds, 3% hits;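 active = fluorescence rise, raw or as B-score row- and column-corrected plate score, outside the 99.7% band of its plate's samples, either direction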
# M1 antag – M1 muscarinic receptor (rat) antagonism | P08482 | CHO-M1 cells, Fluo-4 calcium, ACh EC80 antagonist mode; stronger effect = lower value | B-score at 10 µM | 64,000 compounds, 3.4% hits;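 active = calcium fluorescence response, raw or row-and-column corrected B-score, differing from the plate sample mean either way at a set confidence level, mostly lower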
# mHtt clearance – mutant huntingtin protein clearance. inhibition, % at 1.5 µM. HeLa Exon1htt(103Q)mCFP, aggregate imaging; zero = plate's median compound well. 47,000 compounds, 0.42% hits;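 active = inhibition of aggregate fluorescence above about 70%, also judged a hit by eye on the cell image, limit read from the data, passing the limit was not always enough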;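 also: cells exposed to compound for three days before fixation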
# M1 antag confirm – M1 muscarinic receptor (rat) antagonism, confirmed; CHO-M1 cells, Fluo-4 calcium, ACh EC80 antagonism; stronger effect = lower value; calcium response (max-min fluorescence) at 10 µM; 1,700 compounds, 43% hits; AID 677; shares compounds with M1 antag;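 active = calcium response below the same-plate mean of wells given acetylcholine alone at its 80%-effect dose, minus 3 SD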;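 also: raw fluorescence intensity difference in arbitrary instrument units and not normalized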
# mGluR4 antag – mGluR4 (human) activity, M1 antagonist secondary assay | shares compounds with M1 antag | CHO-mGluR4 calcium flux, Fluo-4 fluorescence, glutamate EC80; stronger effect = lower value | fluorescence response (max-min) at 10 µM | 1,700 compounds, 0.9% hits | AID 678;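 active = fluorescence response below the plate's average for near-maximal glutamate wells, less 3 SD of those wells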;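 also: raw unnormalized fluorescence span taken in the window right after glutamate addition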
# Numbers without * were called inactive; . = no result given. In the library only some 9% were active in any assay of this set; here they are far more common.
SMILES,D1 mod,AP ELISA ortho,M1 agonist,M1 antag,mHtt clearance,M1 antag confirm,mGluR4 antag
CN1CCN(Cc2nc3c(c(=O)n(C)c(=O)n3C)n2CCc2ccccc2)CC1,0.039,4,-0.098,-0.0031,.,.,.
CC1CC(C)CN(CCCNC(=O)C2CCCN(c3nnc(N4CCCC4=O)s3)C2)C1 (centres undefined),0.26,-3,1,-0.022,-55,.,.
CN1C(=O)C(O)(C2COC(C)(C)CC2=O)c2ccccc21 (centres undefined),-1.6,17,1,-3.8*,-32,472*,237
CCn1c(SCC(=O)NCCOC)nc2sc(C)c(C)c2c1=O,0.83,7,-0.51,0.19,.,.,.
CCCCOc1ccc(S(=O)(=O)n2c(C)nc3ccccc32)cc1,-0.62,9,-1,-3.5*,.,584,242
CCc1cc2c3c(c(=O)oc2cc1OC)CCCC3,0.1,12,0.036,-1.8*,-12,487,202
CCn1c(N2CCN(C(=O)C34CC5CC(CC(C5)C3)C4)CC2)nc2ccccc21,0.051,18,0.4,-0.15,.,.,.
O=C(NCc1ccc2c(c1)OCO2)C1CC(=O)N(C2CCCC2)C1 (centres undefined),-0.76,4,-0.56,-2.9*,-8,515,222
COc1ccc(CCn2c(SCC(=O)Nc3cc(C)on3)nc3ccsc3c2=O)cc1OC,-0.44,19,2.9,-1.7*,-15,596,212
CCOC(=O)c1c(NC(=O)CSc2nnnn2C)sc(C)c1-c1ccc(C)cc1,-0.77,19,0.15,0.012,.,.,.
CS(=O)(=O)c1ccc2nc(NC(=O)CN3CCN(Cc4ccccc4)CC3)sc2c1,-0.87,12,-0.79,-2.5*,-69,567,232
O=C(c1ccco1)N1CCN(CC(=O)N2c3ccccc3CCc3ccccc32)CC1,.,0,0.0099,-0.57,.,.,.
Cc1ccc(S(=O)(=O)N(Cc2cc3cc4c(cc3[nH]c2=O)OCCO4)CC2CCCO2)cc1 (centres undefined),0.93,4,-0.51,0.2,.,.,.
O=C1C(=C2CCCCC2)SC(=S)N1Cc1ccco1,0.38,10,-1,-7.3*,22,111*,206
COc1cc(C(=S)N2CCCC2)ccc1O,.,3,-0.91,0.21,.,.,.
Cn1c(CCN2CCCCC2)nc2cc(NS(=O)(=O)c3ccc(Cl)cc3)ccc21,-1.3,3,-0.92,-3.1*,.,305*,243
CN(C)C(=O)CSc1nnc(-c2cc(-c3cccs3)nc3ccccc23)o1,-1.4,0,1.5,-3.7*,-63,565,207
O=C(NC(=O)c1ccccc1)NC1(C(F)(F)F)OCCO1,-0.25,12,0.22,-19*,.,695,181
CC(C)(C)NC(=O)Nc1ccc2nccnc2c1,0.63,4,-0.15,0.58,26,.,.
CC1(C(=O)N(c2ccccc2)C(C(=O)NC2CCCC2)c2ccccn2)CC(=O)N=C2C=CC=CN21 (centres undefined),0.0095,-8,-1.1,-1,15,.,.
CCCCOc1cccc(C(=O)Nc2ccc(N3CCN(CC)CC3)cc2)c1,-3.6*,4,0.12,-16*,.,36*,254
Nc1cc(C(=O)N2CCCC2)cc(C(=O)N2CCCC2)c1,-0.19,-4,-0.23,-0.54,-32,.,.
Cn1c(=O)[nH]c(=O)c2c1nc(Br)n2CCC(=O)c1ccccc1,1.8,5,0.073,-0.41,-38,.,.
Cc1ccc2occ(CN3CCN(c4ccccc4)CC3)c(=O)c2c1,-0.16,5,1.1,-3.4*,-4,508*,223
O=C(CCCCCn1c(=O)[nH]c2ccccc2c1=O)NCCCN1CCN(c2ccccc2F)CC1,-1.8,-2,0.31,-3.5*,.,506,220
SMILES,D1 mod,AP ELISA ortho,M1 agonist,M1 antag,mHtt clearance,M1 antag confirm,mGluR4 antag
CCOc1ccccc1C1C(C#N)=C(SCC(=O)OC)NC(=O)C1C(=O)OC (centres undefined),0.28,25,0.11,-2.8*,.,559,201
CN(C)C(=O)N1CCCC(C(=O)NCc2ccc(F)cc2Cl)C1 (centres undefined),0.58,-4,0.34,0.12,.,.,.
CCC1(C)Cc2c(sc3c2c(=O)n(C)c2nnc(SCc4ccccc4)n32)CO1 (centres undefined),.,.,-0.003,0.15,18,.,.
CCOn1c(=O)c(C)[n+]([O-])c2ccccc21,.,.,.,.,-82,.,.
CCCNC(=O)N1CCN(S(=O)(=O)c2ccc(C)c(C)c2)CC1,.,0,0.4,0.36,22,.,.
O=C(Nc1nc(-c2ccccc2)cs1)C1CCCCN1S(=O)(=O)c1ccccc1 (centres undefined),-0.95,8,0.39,-0.68,.,.,.
O=C1NC(Nc2nccs2)(C(F)(F)F)C(=O)N1CCc1ccccc1 (centres undefined),0.11,-14,0.075,-0.25,22,.,.

# Screening results from PubChem BioAssay.
